Data from article PMC3672992 (Therapeutic drug monitoring, 2008).
Like-named read-outs stand apart in the source and are kept apart here. One block for each molecule: values may come before it.

Experiments:
[1] = without ritonavir boosting, cited from earlier work
[2] = cited from earlier work
[3] = mild hepatic impairment group; cited from earlier work
[4] = Steady-state pharmacokinetics of unbound lopinavir; format: in vivo, human
[5] = Steady-state plasma pharmacokinetics of total lopinavir; format: in vivo, human; conditions: for Total lopinavir Ctrough / Total lopinavir tmax: steady-state, median (IQR)
[6] = Steady-state plasma pharmacokinetics of total ritonavir; format: in vivo, human
How it was run: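 HIV-infected Caucasian adults took protease-inhibitor combination capsules at 400/100 mg twice daily (266/66 mg if under 50 kg) with standardized meals. After at least 2 wk of dosing, blood was drawn predose and 1, 2, 3, 4, 6, 8 and 12 h after the morning dose. EDTA plasma (600g, 10 min) was stored at −80°C and assayed by HPLC-UV (linear 100–16,000 ng/mL). Ctrough is the predose, noncompartmental value.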

[7] = patients with significant liver fibrosis; cited from earlier work
[8] = Group I HIV+/HCV−, n=12, median (IQR)
[9] = Group II HIV+/HCV+, n=18, median (IQR)
[10] = Group III HIV+/HCV+ with cirrhosis, n=6, median (IQR)
[11] = Group III HIV+/HCV+ with cirrhosis, n=9

SMILES: Cc1c(O)cccc1C(=O)N[C@@H](CSc1ccccc1)[C@H](O)CN1C[C@H]2CCCC[C@H]2C[C@H]1C(=O)NC(C)(C)C [NFV, nelfinavir]
NFV AUC(0–12) fold higher relative to noncoinfected HIV+ control group ([1]; HIV+/HCV+ patients with cirrhosis): 2.5 fold
NFV AUC(0–12) fold higher relative to noncoinfected HIV+ control group ([1]; HIV+/HCV+ patients): 1.3 fold

SMILES: O=C1Nc2ccc(Cl)cc2[C@@](C#CC2CC2)(C(F)(F)F)O1 [efavirenz]
Efavirenz plasma concentration ([2]; HCV-coinfected individuals without cirrhosis): 1.9 µg/mL
Efavirenz plasma concentration ([2]; patients with cirrhosis, P = 0.001): 3.4 µg/mL

Unbound lopinavir AUCu(0–12) [4, 8]: 0.87 (0.77–1.21) μg*h/mL
Unbound lopinavir Cu,max [4, 8]: 0.12 (0.10–0.14) μg/mL
Unbound lopinavir Cu,trough [4, 8]: 0.05 (0.03–0.08) μg/mL
Unbound lopinavir AUCu(0–12) [4, 9]: 1.21 (0.73–1.43) μg*h/mL
Unbound lopinavir Cu,max [4, 9]: 0.13 (0.10–0.18) μg/mL
Unbound lopinavir Cu,trough [4, 9]: 0.07 (0.05–0.10) μg/mL
Unbound lopinavir AUCu(0–12) [4, 10]: 1.41 (1.14–1.85) μg*h/mL
Unbound lopinavir Cu,max [4, 10]: 0.16 (0.14–0.18) μg/mL
Unbound lopinavir Cu,trough [4, 10]: 0.08 (0.03–0.10) μg/mL
Total lopinavir Ctrough ([5]; Group I HIV+/HCV−, n=24): 7.4 (4.1–10.0) μg/mL
Total lopinavir Ctrough ([5]; Group II HIV+/HCV+, n=23): 6.4 (4.5–10.1) μg/mL
Total lopinavir tmax ([5]; Group II HIV+/HCV+, n=23): 4.0 (4.0–6.0) h
Total lopinavir Ctrough [5, 11]: 7.0 (5.7–7.6) μg/mL
Total lopinavir tmax [5, 11]: 4.0 (4.0–6.0) h
Increase in drug clearance (compensatory effect) ([5]; HIV/HCV-coinfected patients with cirrhosis versus HIV+/HCV− patients): ~ 29%
SMILES: Cc1cccc(C)c1OCC(=O)N[C@@H](Cc1ccccc1)[C@@H](O)C[C@H](Cc1ccccc1)NC(=O)[C@H](C(C)C)N1CCCNC1=O [lopinavir]
Percentage of unbound LPV [3]: 0.89%

Total ritonavir Ctrough ([6]; Group I HIV+/HCV−, n=14, median (IQR)): 0.57 (0.51–0.77) μg/mL
Total ritonavir Ctrough ([6]; Group II HIV+/HCV+, n=15, median (IQR)): 0.50 (0.23–0.73) μg/mL
Total ritonavir Ctrough ([6]; Group III HIV+/HCV+ with cirrhosis, n=4, median (IQR)): 0.70 (0.65–0.72) μg/mL
SMILES: CC(C)c1nc(CN(C)C(=O)N[C@H](C(=O)N[C@@H](Cc2ccccc2)C[C@H](O)[C@H](Cc2ccccc2)NC(=O)OCc2cncs2)C(C)C)cs1 [ritonavir]

SMILES: CCC[C@@]1(CCc2ccccc2)CC(O)=C([C@H](CC)c2cccc(NS(=O)(=O)c3ccc(C(F)(F)F)cn3)c2)C(=O)O1 [tipranavir]
Change in tipranavir concentrations [7]: significant increase
